Experimental data published in ChEMBL document CHEMBL1132451, “Evaluation and biological properties of reactive ligands for the mapping of the glycine site on the N-methyl-D-aspartate (NMDA) receptor” (J Med Chem, 1999).
pIC50, pKi: −log10 of the molar value.

Key:
[1] = target: Glutamate receptor ionotropic, NMDA 1 (Rattus norvegicus, UniProt P35439); assay: Displacement of [3H]-5-7 dichlorokynurenic acid ([3H]- DCKA) from N-methyl-D-aspartate glutamate receptor glycine site of rat brain membrane homogenate; assay type: tissue-based
Procedure, shortened: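 Rat brain membranes kept at -80 °C, thawed, washed in HEPES-KOH 50 mM pH 7.5. About 0.1 mg protein incubated 30 min at 4 °C with 20 nM [3H]-DCKA and increasing probe; nonspecific binding with 1 mM glycine. Filtration, then scintillation counting. Logistic fit; Ki by Cheng-Prusoff (KD 35 nM). Mean (SE) of ≥3 experiments.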

[2] = target: Glutamate NMDA receptor; Grin1/Grin2b (Rattus norvegicus, UniProt P35439+Q00960); assay: Antagonistic activity for suppression of membrane current response elicited by fixed concentration of glycine and glutamate in Xenopus oocyte expressing N-methyl-D-aspartate glutamate receptor 1/2B; assay type: functional
Procedure, shortened: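 Xenopus oocytes expressing cloned NR1A/NR2B, superfused with frog's Ringer (10 mM HEPES, 115 mM NaCl, 0.9 mM CaCl2, 1 mM KCl, pH 7.2) containing 1 μM glycine plus 100 μM glutamate, with increasing antagonist. Washes of 4–6 min between stimulations. IC50 from five-point concentration-inhibition curves, sigmoidal fit, assuming competitive inhibition. Mean (SE) of ≥3 experiments.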

Chain of Glutamate NMDA receptor; Grin1/Grin2b (Q00960 whole entry, other chains not shown, the tested form may be a part): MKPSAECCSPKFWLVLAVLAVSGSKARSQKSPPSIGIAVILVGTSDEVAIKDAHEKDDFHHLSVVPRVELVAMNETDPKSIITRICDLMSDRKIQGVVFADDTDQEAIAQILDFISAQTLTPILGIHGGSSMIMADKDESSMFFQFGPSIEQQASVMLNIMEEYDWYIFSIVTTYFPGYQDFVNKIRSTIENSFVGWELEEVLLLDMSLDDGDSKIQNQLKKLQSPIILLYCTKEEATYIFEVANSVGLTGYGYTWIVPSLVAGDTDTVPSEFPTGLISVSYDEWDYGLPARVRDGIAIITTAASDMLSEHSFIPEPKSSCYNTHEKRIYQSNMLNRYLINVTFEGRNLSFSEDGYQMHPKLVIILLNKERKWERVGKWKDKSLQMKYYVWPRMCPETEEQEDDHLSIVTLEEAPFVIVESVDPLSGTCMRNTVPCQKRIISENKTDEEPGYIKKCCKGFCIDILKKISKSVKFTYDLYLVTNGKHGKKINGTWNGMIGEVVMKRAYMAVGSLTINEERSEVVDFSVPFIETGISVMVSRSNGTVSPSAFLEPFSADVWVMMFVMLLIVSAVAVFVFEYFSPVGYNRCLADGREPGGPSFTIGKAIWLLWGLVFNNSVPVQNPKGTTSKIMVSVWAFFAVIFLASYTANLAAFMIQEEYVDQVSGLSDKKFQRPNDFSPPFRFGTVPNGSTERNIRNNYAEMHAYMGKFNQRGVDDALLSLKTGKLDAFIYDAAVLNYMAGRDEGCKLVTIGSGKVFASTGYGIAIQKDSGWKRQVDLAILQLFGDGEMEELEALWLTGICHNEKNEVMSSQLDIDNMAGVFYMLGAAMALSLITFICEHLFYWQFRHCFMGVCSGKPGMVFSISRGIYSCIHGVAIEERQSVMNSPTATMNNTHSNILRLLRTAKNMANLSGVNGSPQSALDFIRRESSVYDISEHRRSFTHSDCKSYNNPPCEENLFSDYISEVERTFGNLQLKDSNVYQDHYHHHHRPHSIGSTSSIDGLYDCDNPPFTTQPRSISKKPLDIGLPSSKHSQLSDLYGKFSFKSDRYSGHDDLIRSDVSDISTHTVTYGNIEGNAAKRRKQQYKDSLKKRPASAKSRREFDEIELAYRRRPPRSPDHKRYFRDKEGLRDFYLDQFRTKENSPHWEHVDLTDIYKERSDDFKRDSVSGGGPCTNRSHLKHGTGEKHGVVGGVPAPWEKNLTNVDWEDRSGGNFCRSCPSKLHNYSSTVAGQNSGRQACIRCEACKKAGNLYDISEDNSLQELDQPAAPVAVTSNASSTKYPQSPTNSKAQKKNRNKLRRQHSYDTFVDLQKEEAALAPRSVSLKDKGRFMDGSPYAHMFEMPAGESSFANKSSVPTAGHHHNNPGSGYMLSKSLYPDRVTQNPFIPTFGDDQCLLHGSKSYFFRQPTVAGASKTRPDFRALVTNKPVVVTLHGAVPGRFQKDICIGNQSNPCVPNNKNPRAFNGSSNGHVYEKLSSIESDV

| SMILES | pKi [1] | pIC50 [2] |
| --- | --- | --- |
| O=C(Oc1c(-c2cccc(Oc3ccccc3)c2)c(=O)[nH]c2cc(Cl)ccc12)c1ccc(S(=O)(=O)F)cc1 | 7.62 | 5.62 |
| N#[N+]c1ccc2c(O)c(-c3cccc(Oc4ccccc4)c3)c(O)nc2c1 | < 6.00 | – |
| O=c1[nH]c2cc(Cl)ccc2c(O)c1-c1cccc(N=C=S)c1 | 7.32 | 6.70 |
| O=C(CCl)Nc1ccccc1Oc1cccc(-c2c(O)nc3cc(Cl)ccc3c2O)c1 | 8.15 | 7.62 |
| O=c1[nH]c2cc(Cl)ccc2c(O)c1-c1cccc(NCCS(=O)(=O)F)c1 | 7.62 | 6.47 |
| O=c1[nH]c2cc(Cl)ccc2c(O)c1-c1cccc(Oc2ccccc2NCCS(=O)(=O)F)c1 | 7.57 | 7.49 |
| O=c1[nH]c2cc(N=C=S)ccc2c(O)c1-c1cccc(Oc2ccccc2)c1 | 7.19 | 4.62 |

Next, values leading:

| pKi [1] | pIC50 [2] | SMILES |
| --- | --- | --- |
| 6.67 | < 4.00 | O=C(CCl)Nc1c(-c2cccc(Oc3ccccc3)c2)c(=O)[nH]c2cc(Cl)ccc12 |
| 6.56 | 4.42 | O=C(CCl)Nc1ccc2c(O)c(-c3cccc(Oc4ccccc4)c3)c(=O)[nH]c2c1 |
| 7.38 | 6.81 | O=C(CCl)Nc1cccc(-c2c(O)c3ccc(Cl)cc3[nH]c2=O)c1 |
| 7.86 | 7.41 | O=C(CCl)Nc1cccc(Oc2cccc(-c3c(O)nc4cc(Cl)ccc4c3O)c2)c1 |
| 6.37 | 4.20 | O=C(CCl)Nc1ccc2c(OC(=O)CCl)c(-c3cccc(Oc4ccccc4)c3)c(=O)[nH]c2c1 |
| 7.85 | 7.74 | O=c1[nH]c2cc(Cl)ccc2c(O)c1-c1cccc(Oc2ccccc2)c1 |
